Measurements: ChEMBL document CHEMBL4400513, “Aurone derivatives as promising antibacterial agents against resistant Gram-positive pathogens” (Eur J Med Chem, 2019)
In brackets after ≈: the same amount, converted by molar mass. Activity calls are given as the source filed them. The calls are words filed in the database; no cut-off is given here.

What was measured:
Aspergillus niger = assay: Antifungal activity against Aspergillus niger after 48 hrs by two-fold serial dilutions method; format: functional
How it was run: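 Two-fold serial dilution MIC, 0 to 500 µM, from 200 mM DMSO stocks; 0.2% DMSO final as vehicle control. Inoculum about 10^5 cells/mL. Organism maintained on potato dextrose agar and in RPMI. Plates incubated 48 h at 35 °C, then OD600 read; MIC taken as lowest concentration with no visible growth; n = 3 independent runs.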

Aspergillus flavus = assay: Fungicidal activity against Aspergillus flavus; format: functional, organism-based
How it was run: (§1)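 Filamentous fungi grown on potato dextrose agar and tested in RPMI medium with two-fold serial dilutions (0–500 µM, 0.2% DMSO final). Plates held at room temperature for 2 to 5 days, then OD600 read; MIC taken as the lowest concentration with no visible growth. The fungicidal endpoint is ≤1 colony after streaking 10 µL of no-growth wells on agar. n = 3.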

[1] = tested on: Streptococcus thermophilus; assay: Antimicrobial activity against Streptococcus thermophilus after 18 to 24 hrs in anaerobic condition by two-fold serial dilutions method; format: functional
How it was run: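 Precultures in BHI broth at 37 °C in an anaerobic cabinet, grown to log phase (OD600 ~0.6), then seeded at ~10^5 bacteria/mL. Two-fold dilutions from 0 to 500 µM, 0.2% DMSO final as control. Plates incubated anaerobically at 37 °C for 18–24 h, OD600 read; MIC = lowest concentration giving no visible growth; independent triplicate.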

Citrobacter rodentium = assay: Bactericidal activity against Citrobacter rodentium in aerobic condition; format: functional, organism-based
How it was run: (§2)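 From the MIC plates, 10 µL from each well without growth was streaked onto agar suited to the organism and incubated under that organism's growth conditions. Colonies were then counted; MBC = lowest concentration allowing ≤1 colony, i.e. killing 99.9% of bacteria.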

Escherichia coli [2] = assay: Bactericidal activity against Escherichia coli in aerobic condition; format: functional, organism-based; how it was run: as §2
Stachybotrys chartarum = assay: Antifungal activity against Stachybotrys chartarum after 2 to 5 days by two-fold serial dilutions method; format: functional
How it was run: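 Broth two-fold serial dilution MIC, 0 to 500 µM (1:2 steps), from 200 mM DMSO stocks; 0.2% DMSO final as vehicle control. Inoculum about 10^5 cells/mL. Strains maintained on potato dextrose agar and in RPMI medium. Plates held at room temperature for 2 to 5 days, OD600 read; MIC = lowest concentration preventing visible growth; independent triplicate.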

Staphylococcus aureus [3] = assay: Antimicrobial activity against methicillin-resistant Staphylococcus aureus after 18 to 24 hrs in aerobic condition by two-fold serial dilutions method; format: functional
How it was run: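 Strains grown on LB at 37 °C aerobically, then in Mueller-Hinton broth overnight at 200 rpm and brought to log phase (OD600 ~0.6). About 10^5 bacteria/mL exposed to two-fold serial dilutions 0–500 µM, DMSO 0.2% final as control. Aerobic incubation at 37 °C for 18–24 h; OD600 read; MIC = lowest concentration inhibiting visible growth. n = 3.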

Pseudomonas aeruginosa = assay: Bactericidal activity against Pseudomonas aeruginosa in aerobic condition; format: functional, organism-based
How it was run: (§3)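 MH broth; log-phase bacteria (OD600 ~0.6) diluted to ~10^5 bacteria/mL and exposed to two-fold serial dilutions (0–500 µM; 0.2% DMSO final as vehicle control) at 37 °C, aerobic, 18–24 h. MIC is the lowest concentration preventing visible growth (OD600). MBC is found by streaking 10 µL from no-growth wells onto agar; the MBC is the concentration where ≤1 colony grew. n = 3.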

Enterococcus faecalis = assay: Bactericidal activity against Enterococcus faecalis in anaerobic condition; format: functional, organism-based; how it was run: as §2
Cutibacterium acnes [4] = assay: Bactericidal activity against Propionibacterium acnes in aerobic condition; format: functional, organism-based; how it was run: as §2
Lactococcus lactis = assay: Bactericidal activity against Lactococcus lactis in aerobic condition; format: functional, organism-based; how it was run: as §2
Escherichia coli [5] = assay: Antimicrobial activity against Escherichia coli MRS after 18 to 24 hrs in aerobic condition by two-fold serial dilutions method; format: functional
How it was run: (§4)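 Colonies grown overnight (~16 h) in Mueller-Hinton broth at 37 °C, 200 rpm, diluted 1/100 and grown to log phase (OD600 ~0.6), then diluted to ~10^5 bacteria/mL. Exposed to 0 to 500 µM in 1:2 series (0.2% DMSO final control), aerobic, 37 °C, 18–24 h. OD600 read; MIC = lowest concentration without visible growth; n = 3.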

Fusarium oxysporum = assay: Fungicidal activity against Fusarium oxysporum; format: functional, organism-based; how it was run: as §1
Vibrio diabolicus = assay: Antimicrobial activity against Vibrio diabolicus after 18 to 24 hrs in aerobic condition by two-fold serial dilutions method; format: functional; how it was run: as §4
Clostridium botulinum = assay: Bactericidal activity against Clostridium botulinum in anaerobic condition; format: functional, organism-based
Clostridium perfringens = assay: Induction of cell membrane permeability in Clostridium perfringens assessed as membrane integrity after 240 mins in anaerobic condition by propidium iodide staining-based assay relative to control; format: functional
How it was run: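 Log-phase bacteria resuspended in PBS at about 10^9/mL with propidium iodide 60 µM final, mixed 1:1 with two-fold serial dilutions of compound. Fluorescence (ex 530/em 590 nm) recorded over 240 min at 37 °C anaerobically. Normalised to CTAB 300 µM or nisin at 5× MIC (100% permeabilization); DMSO as vehicle. Triplicate.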

Bacillus subtilis [6] = assay: Antimicrobial activity against Bacillus subtilis after 18 to 24 hrs in aerobic condition by two-fold serial dilutions method; format: functional; how it was run: as §4
Klebsiella variicola = assay: Bactericidal activity against Klebsiella variicola in aerobic condition; format: functional, organism-based; how it was run: as §2
Bacillus subtilis [7] = assay: Bactericidal activity against Bacillus subtilis in aerobic condition; format: functional, organism-based; how it was run: as §2
[8] = Therapeutic index, ratio of IC50 for human IMR90 cells to MIC for Clostridium perfringens; format: toxicity; details: read-out: TI
How it was run: (§5)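 IC50 measured on confluent normal human BEAS-2B or IMR-90 cells (DMEM, 10% FCS) after 48 h exposure with DMSO 0.2% as control. Resazurin read after 4 h (ex 530/em 590 nm), normalised to DMSO-treated cells. Index obtained by comparing this IC50 with the bacterial MIC.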

Citrobacter farmeri = assay: Bactericidal activity against Citrobacter farmeri in aerobic condition; format: functional, organism-based; how it was run: as §2
Escherichia coli [9] = assay: Bactericidal activity against Escherichia coli MRS in aerobic condition; format: functional, organism-based; how it was run: as §2
Aspergillus ochraceus = assay: Fungicidal activity against Aspergillus ochraceus; format: functional, organism-based; how it was run: as §1
Cutibacterium acnes [10] = assay: Antimicrobial activity against Propionibacterium acnes after 18 to 24 hrs in aerobic condition by two-fold serial dilutions method; format: functional
Staphylococcus aureus [11] = assay: Bactericidal activity against methicillin-resistant Staphylococcus aureus in aerobic condition; format: functional, organism-based
Shigella flexneri = assay: Bactericidal activity against Shigella flexneri in aerobic condition; format: functional, organism-based; how it was run: as §3
[12] = tested on: Streptococcus thermophilus; assay: Bactericidal activity against Streptococcus thermophilus in anaerobic condition; format: functional, organism-based
How it was run: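 S. thermophilus grown in BHI and brought to log phase (OD600 ~0.6). It is diluted to ~10^5 bacteria/mL and exposed to two-fold serial dilutions (0–500 µM, 0.2% DMSO final) at 37 °C in an anaerobic cabinet for 18–24 h. MIC read by OD600 as the lowest concentration with no visible growth. The MBC is the concentration where ≤1 colony grew after streaking 10 µL of no-growth wells on agar. Triplicate.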

Clostridioides difficile = assay: Bactericidal activity against Clostridium difficile in anaerobic condition; format: functional, organism-based; how it was run: as §2
[13] = Therapeutic index, ratio of IC50 for human BEAS2B cells to MIC for methicillin-resistant Staphylococcus aureus; format: toxicity; details: read-out: TI; how it was run: as §5

Structure (SMILES)	MIC (Aspergillus niger) [µM]	Activity (Aspergillus flavus)	MIC [1] [µM]	Activity (Citrobacter rodentium)	Activity (Escherichia coli [2])	MIC (Stachybotrys chartarum) [µM]	MIC (Staphylococcus aureus [3]) [µM]	Activity (Pseudomonas aeruginosa)	Activity (Enterococcus faecalis)	Activity (Cutibacterium acnes [4])	Activity (Lactococcus lactis)	MIC (Escherichia coli [5]) [µM]	Activity (Fusarium oxysporum)	MIC (Vibrio diabolicus) [µM]	Activity (Clostridium botulinum)	Activity (Clostridium perfringens)	MIC (Bacillus subtilis [6]) [µM]	Activity (Klebsiella variicola)	Activity (Bacillus subtilis [7])	Activity (Citrobacter farmeri)	further results
O=C1/C(=C/c2ccccc2)Oc2cc(O)cc(O)c21	62.5 (≈ 15.9 µg/mL)	Active	31.2 (≈ 7.95 µg/mL)	Active	Active	> 500	15.6 to 31.2 (≈ 3.97 to 7.95 µg/mL)	Active	Active	Active	Active	> 500	Active	> 500	Active	inactive	62.5 to 125 (≈ 15.9 to 31.8 µg/mL)	Active	Active	Active	selectivity ratio [8]: 32; Activity (Escherichia coli [9]): Active; Activity (Aspergillus ochraceus): Active; MIC (Cutibacterium acnes [10]): 31.2 µM (≈ 7.95 µg/mL); Activity (Staphylococcus aureus [11]): Active; Activity (Shigella flexneri): Active; Activity [12]: Active; Activity (Clostridioides difficile): Active
COc1cc(/C=C2\Oc3cc(O)cc(O)c3C2=O)ccc1OCc1ccccc1	> 500	Active	125 (≈ 48.8 µg/mL)	Active	Active	> 500	15.6 (≈ 6.09 µg/mL)	Active	Active	Active	Active	> 500	Active	> 500	Active	30%	7.8 (≈ 3.05 µg/mL)	Active	Active	Active	Activity (Escherichia coli [9]): Active; Activity (Aspergillus ochraceus): Active; MIC (Cutibacterium acnes [10]): 31.2 µM (≈ 12.2 µg/mL); Activity (Staphylococcus aureus [11]): Active; Activity (Shigella flexneri): Active; Activity [12]: Active; Activity (Clostridioides difficile): Active
O=C1/C(=C/c2ccc(F)cc2)Oc2cc(O)cc(O)c21	> 500	Active	31.2 (≈ 8.51 µg/mL)	Active	Active	> 500	7.8 to 15.6 (≈ 2.12 to 4.25 µg/mL)	Active	Active	Active	Active	> 500	Active	> 500	Active	inactive	62.5 (≈ 17 µg/mL)	Active	Active	Active	selectivity ratio [13]: 76; Activity (Escherichia coli [9]): Active; Activity (Aspergillus ochraceus): Active; MIC (Cutibacterium acnes [10]): 31.2 µM (≈ 8.51 µg/mL); Activity (Staphylococcus aureus [11]): Active; Activity (Shigella flexneri): Active; Activity [12]: Active; Activity (Clostridioides difficile): Active
